# Results collected from several papers.
# Protocols differ between the studies behind these lines.
Structure (SMILES),host,medium,route,dose,time,setting,concentration
Fc1ccc(Oc2ccc(Nc3ccc4ncc(OCC5CCNCC5)nc4c3)cc2)cc1,SCID mouse,plasma,intraperitoneal,50 mg/kg,24 h,,1700 nM
Cc1ccc2c(c1)C(=O)[C@]1(O)CCN(c3ccc4nc(C)ccc4c3)C1=N2,mouse,plasma,subcutaneous,10 mg/kg,30 min,,2500 nM
OCc1nc2ccc(NCc3ccc(C(F)(F)F)cc3)cc2[nH]1,male BALB/c mouse,brain,intravenous,1 mg/kg,6 h,,26.1 ng/g
CC(C)n1ncc2c(C(=O)NCC3(C)CNC3)cc(C3CC3)nc21,female BALB/c mouse,plasma,intraperitoneal,50 mg/kg,1 h,,2660 ng/mL
CC1(C)NC(=O)N(c2ccc(F)c(Br)c2)C1=O,male Swiss mouse,plasma,oral,100 mg/kg,48 h,,1110 ng/mL
CC(C)(C)S(=O)(=O)c1cc2c(Nc3ccc4scnc4c3)ncnc2cc1OCCOP(=O)(O)O,BALB/c mouse,plasma,oral,10 mg/kg,6 h,,21 ng/mL
CN(C)C(=O)c1cc2cnc(Nc3ccc(-c4ccc5c(=O)cc(N6CCOCC6)oc5c4)cc3)nc2n1C1CCCC1,BALB/c mouse,brain,oral,20 mg/kg,2 h,single dose,108 ng/g
CC1(C)NC(=O)N(c2ccc(F)c(S(C)(=O)=O)c2)C1=O,male Swiss mouse,plasma,oral,100 mg/kg,1 h,,31900 ng/mL
NCc1cc2c(cc1F)C(=O)N(C1CCC(=O)NC1=O)C2 (centres unmarked),male CD-1 mouse,plasma,oral,10 mg/kg,1 h,,81 ng/mL
O=C1CCC(N2Cc3cc(C4CCN(Cc5ccccc5)CC4)ccc3C2=O)C(=O)N1 (centres unmarked),male CD-1 mouse,plasma,oral,3 mg/kg,4.98 min,,49.6 ng/mL
O=Cc1cc2c(cc1F)C(=O)N(C1CCC(=O)NC1=O)C2 (centres unmarked),male CD-1 mouse,plasma,intravenous,1 mg/kg,1.02 min,,17.2 ng/mL
CC(C)c1cc(C(=O)NCCN)c2cnn(C(C)C)c2n1,female BALB/c mouse,plasma,intraperitoneal,50 mg/kg,30 min,,2430 ng/mL
Cc1nc2ccc(OCc3ccc(C(F)(F)F)cc3)cc2[nH]1,male BALB/c mouse,brain,oral,10 mg/kg,72 h,,2.7 ng/g
O=C1CCC(N2Cc3cc(CO)c(F)cc3C2=O)C(=O)N1 (centres unmarked),male CD-1 mouse,plasma,intravenous,1 mg/kg,4 h,,1.7 ng/mL
